Data reported in ChEMBL document CHEMBL3046303, “Nematotoxic phenolic compounds from Melia azedarach against Meloidogyne incognita” (J Agric Food Chem, 2012).
≈ marks a conversion by molar mass, not a printed value. Calls of active or inactive are those of the source. The calls are words filed in the database; no cut-off is given here.

tested on: Meloidogyne incognita; assay: Nematotoxic activity against Meloidogyne incognita (root-knot nematode); format: functional, organism-based
How it was run: (§1)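 Freshly hatched J2 (24 h old), extracted from tomato roots, were exposed to test solutions at 25 J2 per well. Plates were kept in the dark at 28 °C with water and solvent-carrier controls. Nematodes were scored under an inverted microscope (40×) as motile or paralyzed. Paralysis was corrected for the water control by the Schneider-Orelli formula. EC50 came from log-logistic regression. Experiments were run twice.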

Row | Structure (SMILES) | EC50 [µg/mL] | LC50 [µg/mL]
1 | O=Cc1ccc(CO)o1 [AES-103] | 8.5 (≈ 0.0674 mM) | –
2 | O=Cc1ccco1 [FURFURAL] | 41.1 (≈ 0.428 mM) | –
3 | O=C(O)c1ccccc1O [SALICYLIC ACID] | – | 46 (≈ 0.333 mM)
4 | CCCCCCCCCCCCCCCC(=O)O [PALMITIC ACID] | 38.3 (≈ 0.149 mM) | –
5 | CCCCCC(=O)O [HEXANOATE] | 38.3 (≈ 0.33 mM) | –
6 | Cc1ccc(C=O)o1 [5-METHYLFURFURAL] | 45.7 (≈ 0.415 mM) | –

tested on: Meloidogyne incognita; assay: Nematotoxic activity against freshly hatched Meloidogyne incognita J2 (root-knot nematode) isolated from tomato roots assessed as induction of nematode paralysis measured 24 hr after immersion in compound test solutions; format: functional, organism-based
How it was run: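 Freshly hatched (24 h) J2 extracted from tomato roots; 25 J2 per well in 96-well plates, kept in the dark at 28 °C. Motile or paralyzed J2 were scored under an inverted microscope at 40×. Paralysis was corrected for the water control (Schneider-Orelli). EC50 was fitted by log-logistic regression on the mean of five replicates; experiments were run twice.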

Row | Structure (SMILES) | EC50 [µg/mL]
7 | O=C(O)c1ccc(O)cc1 [PARABEN] | 871 (≈ 6.31 mM)
8 | COc1cc(C(=O)O)ccc1O [VANILLIC ACID] | > 1000
9 | O=C(O)/C=C/c1ccc(O)c(O)c1 [CAFFEIC ACID] | > 1000
10 | O=C(O)/C=C/c1ccc(O)cc1 [COUMARIC ACID] | 840 (≈ 5.12 mM)
11 | O=C(O)c1cccnc1 [NIACIN] | 1730 (≈ 14.1 mM)
12 | O=C(O)c1ccc(O)c(O)c1 [PROTOCATECHUIC ACID] | > 1000
13 | O=C(O)CC(O)C(=O)O (stereo not given) [MALIC ACID] | > 1000
14 | O=C(O)c1ccc2ccccc2c1 [BETA-NAPHTOIC ACID] | > 1000
15 | O=C(O)c1ccccc1O [SALICYLIC ACID] | 379 (≈ 2.74 mM)
16 | O=C(O)c1cc(O)c(O)c(O)c1 [GALLIC ACID] | > 1000
17 | C[C@@H]1O[C@@H](OC[C@H]2O[C@@H](Oc3c(-c4ccc(O)c(O)c4)oc4cc(O)cc(O)c4c3=O)[C@H](O)[C@@H](O)[C@@H]2O)[C@H](O)[C@H](O)[C@H]1O [RUTIN] | > 1000
18 | Oc1cc(O)c2c(c1)O[C@@H](c1ccc(O)c(O)c1)[C@@H](O)C2 [(+)-EPICATECHIN] | > 1000
19 | Oc1cc(O)c2c(c1)OC(c1ccc(O)c(O)c1)C(O)C2 (stereo not given) [CATECHIN] | > 1000
20 | O=C(O)c1ccccc1 [BENZOIC ACID] | 501 (≈ 4.1 mM)
21 | O=C(/C=C/c1ccc(O)c(O)c1)O[C@@H]1C[C@](O)(C(=O)O)C[C@@H](O)[C@H]1O [CHLOROGENIC ACID] | > 1000
22 | COc1cc(/C=C/C(=O)O)ccc1O [FERULATE] | > 1000

tested on: Meloidogyne incognita; assay: Nematotoxic activity against freshly hatched Meloidogyne incognita J2 (root-knot nematode) isolated from tomato roots assessed as induction of nematode paralysis at 1000 ug/mL measured 24 hr after immersion in compound test solutions; format: functional, organism-based; how it was run: as §1

Row | Structure (SMILES) | Activity
23 | O=C(O)/C=C/c1ccc(O)c(O)c1 [CAFFEIC ACID] | inactive
24 | O=C(O)c1ccccc1O [SALICYLIC ACID] | Active

tested on: Meloidogyne incognita; assay: Nematotoxic activity against freshly hatched Meloidogyne incognita J2 (root-knot nematode) isolated from tomato roots assessed as induction of microscopic damages in nematode body measured 24 hr after immersion in compound test solutions; format: functional, organism-based

Row | Structure (SMILES) | Activity
25 | O=Cc1ccco1 [FURFURAL] | Active
